Laboratory results: ChEMBL document CHEMBL1122917, “Vinblastin-23-oyl amino acid derivatives: chemistry, physicochemical data, toxicity, and antitumor activities against P388 and L1210 leukemias” (J Med Chem, 1985)

Key:
Mus musculus [1] = experiment: Percent increase in life span at dose 0.5 mg/kg/day in 10 mice implanted with P388 leukemia cell line; format: functional
Mus musculus [2] = experiment: Percent increase in life span of DBA2 mice after inoculation with L1210 leukemia intravenously at a dose of 4.5 mg/kg per day; format: functional; conditions: route intravenous
Mus musculus [3] = experiment: Number of survivors of DBA2 mice on 30th day after inoculation with L1210 leukemia cell line intravenously at a dose of 4.5 mg/kg/day; 0/10; format: functional; conditions: route intravenous
Mus musculus [4] = experiment: Percent increase in life span of DBA2 mice after inoculation with L1210 leukemia intravenously at a dose of 1.5 mg/kg per day; format: functional; conditions: route intravenous
Mus musculus [5] = experiment: Number of survivors on 60th day at dose 1.5 mg/kg/day in 10 mice implanted with P388 leukemia cell line; 0/10; format: functional
Mus musculus [6] = experiment: Number of survivors of DBA2 mice on 60th day after inoculation with L1210 leukemia cell line intravenously at a dose of 1.5 mg/kg/day; 0/10; format: functional; conditions: route intravenous
Mus musculus [7] = experiment: Number of survivors of DBA2 mice on 60th day after inoculation with L1210 leukemia cell line intravenously at a dose of 5.5 mg/kg/day; 0/10; format: functional; conditions: route intravenous
Mus musculus [8] = experiment: Percent increase in life span of BDF1 mice after inoculation with P388 leukemia cells intraperitoneally at a dose of 0.22 mg/kg per day for 1-9 scheduled days; conditions: P388, ip
Mus musculus [9] = experiment: Number of survivors of DBA2 mice on 60th day after inoculation with L1210 leukemia cell line intraperitoneally at a dose of 0.33 mg/kg/day; 0/10; format: functional; conditions: route intraperitoneal
Mus musculus [10] = experiment: Percent increase in life span at dose 11 mg/kg/day in 10 mice implanted with P388 leukemia cell line; format: functional
Outline: (§1)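 Female DBA2 mice inoculated iv on day 0 with 10^4 P388 cells; single iv treatment on day 1 with drug as sulfate salt in physiological saline. Survival followed; %ILS from all deaths and survivors as (T/C × 100) − 100, maximal MST 30 days; survivors counted on days 30 and 60. Most experiments confirmed three times.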

Mus musculus [11] = experiment: Percent increase in life span at dose 4 mg/kg/day in 7 mice implanted with P388 leukemia cell line for 1,8,15 scheduled day from Exp-1; format: functional
Mus musculus [12] = experiment: Number of survivors on 60th day at dose 4 mg/kg/day in 10 mice implanted with P388 leukemia cell line; 2/10; format: functional
Mus musculus [13] = experiment: Number of survivors on 60th day at dose 4 mg/kg/day in 7 mice implanted with P388 leukemia cell line for 1,8,15 acheduled days form Exp-1; 0/10; format: functional
Mus musculus [14] = experiment: Number of survivors on 60th day at dose 10 mg/kg/day in 10 mice implanted with P388 leukemia cell line; 0/10; format: functional
Mus musculus [15] = experiment: Number of survivors on 60th day at dose 7 mg/kg/day in 9 mice implanted with P388 leukemia cell line;0/9; format: functional
Mus musculus [16] = experiment: Percent increase in life span of DBA2 mice after inoculation with L1210 leukemia intravenously at a dose of 60 mg/kg per day; format: functional; conditions: route intravenous
Outline: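 Female DBA2 mice inoculated iv on day 0 with 10^4 L1210 cells; drugs given iv as sulfate salts in physiological saline, mostly once on day 1. %ILS from all deaths and survivors as (T/C × 100) − 100; survivors scored on days 30 and 60.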

Mus musculus [17] = experiment: Percent increase in life span at dose 55 mg/kg/day in 7 mice implanted with P388 leukemia cell line for 1,8,15 schedule day; format: functional
Mus musculus [18] = experiment: Number of survivors on 60th day at dose 56 mg/kg/day in 10 mice implanted with P388 leukemia cell line; 2/10; format: functional
Mus musculus [19] = experiment: Number of survivors on 60th day at dose 60 mg/kg/day in 10 mice implanted with P388 leukemia cell line 1,5,9 scheduled days; 3/10; format: functional
Mus musculus [20] = experiment: Number of survivors of DBA2 mice on 30th day after inoculation with L1210 leukemia cell line intravenously at a dose of 60 mg/kg/day; 0/10; format: functional; conditions: route intravenous
Mus musculus [21] = experiment: Number of survivors on 60th day at dose 50 mg/kg/day in 10 mice implanted with P388 leukemia cell line; 5/10; format: functional
Mus musculus [22] = experiment: Percent increase in life span at dose 60 mg/kg/day in 10 mice implanted with P388 leukemia cell line for 1st schedule day; format: functional
Mus musculus [23] = experiment: Percent increase in life span at dose 65 mg/kg/day in 10 mice implanted with P388 leukemia cell line; format: functional; outline: as §1
Mus musculus [24] = experiment: Percent increase in life span at dose 65 mg/kg/day in 10 mice implanted with P388 leukemia cell line for 1st schedule day; format: functional
Mus musculus [25] = experiment: Number of survivors on 60th day at dose 65 mg/kg/day in 7 mice implanted with P388 leukemia cell line for 1,8,15 scheduled days in Exp-2; 0/10; format: functional
Mus musculus [26] = experiment: Number of survivors on 60th day at dose 70 mg/kg/day in 10 mice implanted with P388 leukemia cell line; 0/11; format: functional
Mus musculus [27] = experiment: Number of survivors of DBA2 mice on 60th day after inoculation with L1210 leukemia cell line intravenously at a dose of 45 mg/kg/day; 0/10; format: functional; conditions: route intravenous
Mus musculus [28] = experiment: Number of survivors on 30th day at dose 56 mg/kg/day in 10 mice implanted with P388 leukemia cell line; 4/10; format: functional
Mus musculus [29] = experiment: Number of survivors of DBA2 mice on 60th day after inoculation with L1210 leukemia cell line intravenously at a dose of 55 mg/kg/day; 0/10; format: functional; conditions: route intravenous
Mus musculus [30] = experiment: Number of survivors of DBA2 mice on 60th day after inoculation with L1210 leukemia cell line intravenously at a dose of 60 mg/kg/day; 0/10; format: functional; conditions: route intravenous
Mus musculus [31] = experiment: Percent increase in life span at dose 50 mg/kg/day in 10 mice implanted with P388 leukemia cell line; format: functional; outline: as §1
Mus musculus [32] = experiment: Percent increase in life span at dose 8 mg/kg/day in 7 mice implanted with P388 leukemia cell line for 1,8,15 schedule days from Exp-2; format: functional
Mus musculus [33] = experiment: Number of survivors on 30th day at dose 8 mg/kg/day in 10 mice implanted with P388 leukemia cell line; 8/10; format: functional
Mus musculus [34] = experiment: Number of survivors on 60th day at dose 2 mg/kg/day in 10 mice implanted with P388 leukemia cell line for 1st scheduled day; 0/10; format: functional
Mus musculus [35] = experiment: Number of survivors on 60th day at dose 2.5 mg/kg/day in 10 mice implanted with P388 leukemia cell line; 0/10; format: functional
Mus musculus [36] = experiment: Percent increase in life span at dose 2.5 mg/kg/day in 10 mice implanted with P388 leukemia cell line for 1st scheduled day; format: functional
Mus musculus [37] = experiment: Percent increase in life span at dose 2.5 mg/kg/day in 7 mice implanted with P388 leukemia cell line for 1,8,15 scheduled days from Exp-1; format: functional
Mus musculus [38] = experiment: Number of survivors on 30th day at dose 3 mg/kg/day in 9 mice implanted with P388 leukemia cell line; 0/10; format: functional
Mus musculus [39] = experiment: Number of survivors on 60th day at dose 2.5 mg/kg/day in 7 mice implanted with P388 leukemia cell line for 1,8,15 scheduled days from Exp-2; 0/11; format: functional

With `CC[C@]1(O)C[C@H]2CN(CCc3c([nH]c4ccccc34)[C@@](C(=O)OC)(c3cc4c(cc3OC)N(C=O)[C@H]3[C@@](O)(C(=O)OC)[C@H](OC(C)=O)[C@]5(CC)C=CCN6CC[C@]43[C@@H]65)C2)C1` [VINCRISTINE] the ILS at 0.5 mg/kg/day (Mus musculus [1]) was 4%, the ILS at 4.5 mg/kg/day (Mus musculus [2]) was 20% and the Survivors (Mus musculus [3]) was 0. It also gave an ILS at 1.5 mg/kg/day (Mus musculus [4]) of 12%, a Survivors (Mus musculus [5]) of 0 and a Survivors (Mus musculus [6]) of 0. For the same compound, the Survivors (Mus musculus [7]) was 0 and the ILS at 0.22 mg/kg/day (Mus musculus [8]) was 146%.

In the case of `CC[C@]1(O)C[C@@H]2CN(CCc3c([nH]c4ccccc34)[C@@](C(=O)OC)(c3cc4c(cc3OC)N(C)[C@H]3[C@@](O)(C(=O)OC)[C@H](OC(C)=O)[C@]5(CC)C=CCN6CC[C@]43[C@@H]65)C2)C1` [VINBLASTINE], the Survivors (Mus musculus [9]) is reported as 0, the ILS at 11 mg/kg/day (Mus musculus [10]) is reported as -40% and the ILS at 4 mg/kg/day (Mus musculus [11]) is reported as 58%. It also gave a Survivors (Mus musculus [12]) of 2, a Survivors (Mus musculus [13]) of 0 and a Survivors (Mus musculus [14]) of 0. It also gave a Survivors (Mus musculus [15]) of 0.

Work on `CCOC(=O)[C@H](Cc1c[nH]c2ccccc12)NC(=O)[C@@]1(O)[C@H](O)[C@]2(CC)C=CCN3CC[C@@]4(c5cc([C@@]6(C(=O)OC)C[C@H]7C[N@](CCc8c6[nH]c6ccccc86)C[C@](O)(CC)C7)c(OC)cc5N(C)[C@@]14C)[C@@H]32` yielded an ILS at 60 mg/kg/day (Mus musculus [16]) of 58%, an ILS at 55 mg/kg/day (Mus musculus [17]) of 53% and a Survivors (Mus musculus [18]) of 2. It also gave a Survivors (Mus musculus [19]) of 3, a Survivors (Mus musculus [20]) of 0 and a Survivors (Mus musculus [21]) of 5. The ILS at 60 mg/kg/day (Mus musculus [22]) was > 224%, the ILS at 65 mg/kg/day (Mus musculus [23]) was > 173% and the ILS at 65 mg/kg/day (Mus musculus [24]) was 82%. For the same compound, the Survivors (Mus musculus [25]) was 0, the Survivors (Mus musculus [26]) was 0 and the Survivors (Mus musculus [27]) was 0. The Survivors (Mus musculus [28]) was 4, the Survivors (Mus musculus [29]) was 0 and the Survivors (Mus musculus [30]) was 0. The ILS at 50 mg/kg/day (Mus musculus [31]) was > 161%.

`CCOC(=O)[C@@H](NC(=O)[C@@]1(O)[C@H](O)[C@]2(CC)C=CCN3CC[C@@]4(c5cc([C@@]6(C(=O)OC)C[C@H]7C[N@](CCc8c6[nH]c6ccccc86)C[C@](O)(CC)C7)c(OC)cc5N(C)[C@@]14C)[C@@H]32)[C@@H](C)CC` was tested, and the ILS at 8 mg/kg/day (Mus musculus [32]) was > 482% and the Survivors (Mus musculus [33]) was 8.

`CC[C@]1(O)C[C@@H]2CN(CCc3c([nH]c4ccccc34)[C@@](C(=O)OC)(c3cc4c(cc3OC)N(C)[C@H]3[C@@](O)(C(N)=O)[C@H](O)[C@]5(CC)C=CCN6CC[C@]43[C@@H]65)C2)C1` [VINDESINE] gave a Survivors (Mus musculus [34]) of 0, a Survivors (Mus musculus [35]) of 0 and an ILS at 2.5 mg/kg/day (Mus musculus [36]) of 32%. It also gave an ILS at 2.5 mg/kg/day (Mus musculus [37]) of 31%, a Survivors (Mus musculus [38]) of 0 and a Survivors (Mus musculus [39]) of 0.
